In ChEMBL document CHEMBL4715736, “Identification of anticancer agents based on the thieno[2,3-b]pyridine and 1H-pyrazole molecular scaffolds” (2016):

What was measured:
Format in all cases: functional
[1] = test system: NCI-H23; experiment: Growth inhibition of human NCI-H23 cells assessed as cell growth at 100 uM incubated for 48 hrs by sulforhodamine B assay relative to control; settings: read-out: Activity
[2] = test system: NCI-H23; experiment: Growth inhibition of human NCI-H23 cells incubated for 48 hrs by sulforhodamine B assay
Summary of the method: (§1)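 NCI60 panel at the NCI Developmental Therapeutics Program. Only compounds active in the 10 µM screen went to dose-response testing. GI50, the concentration giving 50% of maximal inhibition of proliferation, and TGI, the concentration giving total growth inhibition, were derived from the dose-response curves.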

[3] = test system: A498; experiment: Growth inhibition of human A498 cells assessed as cell growth at 100 uM incubated for 48 hrs by sulforhodamine B assay relative to control; settings: read-out: Activity
Summary of the method: (§2)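 NCI Developmental Therapeutics Program NCI60 panel. Compounds that were active in the 10 µM one-dose screen went on to dose–response testing. Growth at each concentration is expressed relative to untreated control (100%). GI50 (concentration giving 50% of maximal inhibition of proliferation) and TGI (concentration giving total growth inhibition) were derived from the curves.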

[4] = test system: NCI-H322M; experiment: Growth inhibition of human NCI-H322M cells incubated for 48 hrs by sulforhodamine B assay; settings: for CC50: read-out: LC50 (the source's name); summary of the method: as §1
[5] = test system: UACC-257; experiment: Growth inhibition of human UACC-257 cells incubated for 48 hrs by sulforhodamine B assay
Summary of the method: (§3)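 NCI DTP 60-line human tumour panel. Dose-response curves were run only for ligands active in the initial 10 µM screen. GI50 (concentration giving 50% of maximal inhibition of proliferation) and TGI (concentration giving total growth inhibition) were derived from these curves.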

[6] = test system: Hs-578T; experiment: Growth inhibition of human Hs-578T cells assessed as cell growth at 0.1 uM incubated for 48 hrs by sulforhodamine B assay relative to control; settings: read-out: Activity
[7] = test system: SF-539; experiment: Growth inhibition of human SF-539 cells incubated for 48 hrs by sulforhodamine B assay; settings: for CC50: read-out: LC50 (the source's name); summary of the method: as §3
[8] = test system: SK-OV-3; experiment: Growth inhibition of human SK-OV-3 cells assessed as cell growth at 1 uM incubated for 48 hrs by sulforhodamine B assay relative to control; settings: read-out: Activity
[9] = test system: CCRF-CEM; experiment: Growth inhibition of human CCRF-CEM cells incubated for 48 hrs by sulforhodamine B assay; summary of the method: as §2
[10] = test system: UACC-62; experiment: Growth inhibition of human UACC-62 cells assessed as cell growth at 0.1 uM incubated for 48 hrs by sulforhodamine B assay relative to control; settings: read-out: Activity
[11] = test system: MCF7; experiment: Growth inhibition of human MCF7 cells assessed as cell growth at 100 uM incubated for 48 hrs by sulforhodamine B assay relative to control; settings: read-out: Activity
[12] = test system: SF-295; experiment: Growth inhibition of human SF-295 cells assessed as cell growth at 1 uM incubated for 48 hrs by sulforhodamine B assay relative to control; settings: read-out: Activity
[13] = test system: RPMI-8226; experiment: Growth inhibition of human RPMI-8226 cells assessed as cell growth at 100 uM incubated for 48 hrs by sulforhodamine B assay relative to control; settings: read-out: Activity
[14] = test system: NCI-H226; experiment: Growth inhibition of human NCI-H226 cells incubated for 48 hrs by sulforhodamine B assay; settings: for CC50: read-out: LC50 (the source's name); summary of the method: as §1
[15] = test system: MDA-MB-435; experiment: Growth inhibition of human MDA-MB-435 cells assessed as cell growth at 0.01 uM incubated for 48 hrs by sulforhodamine B assay relative to control; settings: read-out: Activity
[16] = test system: LOX IMVI; experiment: Growth inhibition of human LOX IMVI cells assessed as cell growth at 0.1 uM incubated for 48 hrs by sulforhodamine B assay relative to control; settings: read-out: Activity
[17] = test system: OVCAR-5; experiment: Growth inhibition of human OVCAR-5 cells assessed as cell growth at 100 uM incubated for 48 hrs by sulforhodamine B assay relative to control; settings: read-out: Activity
[18] = test system: PC-3; experiment: Growth inhibition of human PC-3 cells assessed as cell growth at 1 uM incubated for 48 hrs by sulforhodamine B assay relative to control; settings: read-out: Activity
[19] = test system: SW-620; experiment: Growth inhibition of human SW-620 cells assessed as cell growth at 100 uM incubated for 48 hrs by sulforhodamine B assay relative to control; settings: read-out: Activity
[20] = test system: RXF 393; experiment: Growth inhibition of human RXF 393 cells assessed as cell growth at 1 uM incubated for 48 hrs by sulforhodamine B assay relative to control; settings: read-out: Activity
[21] = test system: CAKI-1; experiment: Growth inhibition of human CAKI-1 cells assessed as cell growth at 0.1 uM incubated for 48 hrs by sulforhodamine B assay relative to control; settings: read-out: Activity; summary of the method: as §2
[22] = test system: SK-MEL-2; experiment: Growth inhibition of human SK-MEL-2 cells assessed as cell growth at 0.1 uM incubated for 48 hrs by sulforhodamine B assay relative to control; settings: read-out: Activity
[23] = test system: KM12; experiment: Growth inhibition of human KM12 cells assessed as cell growth at 100 uM incubated for 48 hrs by sulforhodamine B assay relative to control; settings: read-out: Activity
[24] = test system: SN12C; experiment: Growth inhibition of human SN12C cells assessed as cell growth at 100 uM incubated for 48 hrs by sulforhodamine B assay relative to control; settings: read-out: Activity
[25] = test system: K562; experiment: Growth inhibition of human K562 cells assessed as cell growth at 1 uM incubated for 48 hrs by sulforhodamine B assay relative to control; settings: read-out: Activity
[26] = test system: BT-549; experiment: Growth inhibition of human BT-549 cells incubated for 48 hrs by sulforhodamine B assay; settings: for CC50: read-out: LC50 (the source's name); summary of the method: as §2
[27] = test system: OVCAR-5; experiment: Growth inhibition of human OVCAR-5 cells incubated for 48 hrs by sulforhodamine B assay; settings: for CC50: read-out: LC50 (the source's name); summary of the method: as §3
[28] = test system: MDA-MB-435; experiment: Growth inhibition of human MDA-MB-435 cells assessed as cell growth at 0.1 uM incubated for 48 hrs by sulforhodamine B assay relative to control; settings: read-out: Activity
[29] = test system: TK-10; experiment: Growth inhibition of human TK-10 cells assessed as cell growth at 100 uM incubated for 48 hrs by sulforhodamine B assay relative to control; settings: read-out: Activity
[30] = test system: BT-549; experiment: Growth inhibition of human BT-549 cells assessed as cell growth at 100 uM incubated for 48 hrs by sulforhodamine B assay relative to control; settings: read-out: Activity
[31] = test system: TK-10; experiment: Growth inhibition of human TK-10 cells incubated for 48 hrs by sulforhodamine B assay; settings: for CC50: read-out: LC50 (the source's name); summary of the method: as §3
[32] = test system: CCRF-CEM; experiment: Growth inhibition of human CCRF-CEM cells assessed as cell growth at 100 uM incubated for 48 hrs by sulforhodamine B assay relative to control; settings: read-out: Activity; summary of the method: as §2
[33] = test system: SK-MEL-2; experiment: Growth inhibition of human SK-MEL-2 cells assessed as cell growth at 100 uM incubated for 48 hrs by sulforhodamine B assay relative to control; settings: read-out: Activity
[34] = test system: Hs-578T; experiment: Growth inhibition of human Hs-578T cells assessed as cell growth at 100 uM incubated for 48 hrs by sulforhodamine B assay relative to control; settings: read-out: Activity
[35] = test system: HCT-15; experiment: Growth inhibition of human HCT-15 cells assessed as cell growth at 100 uM incubated for 48 hrs by sulforhodamine B assay relative to control; settings: read-out: Activity

With `Nc1c(C(=O)Nc2ccccc2)sc2nc3c(cc12)CN(Cc1ccccc1)CC3` the growth at 100 µM [1] was 24%, the GI50 [2] was 21.7 µM and the LC50 (50% lethal concentration) [2] was > 100 µM. The TGI [2] was > 100 µM, the growth at 100 µM [3] was 42% and the GI50 [4] was > 100 µM. For the same compound, the TGI [4] was > 100 µM, the CC50 [4] was > 100 µM and the GI50 [5] was 52.8 µM. The LC50 (concentration killing 50% of cells) [5] was > 100 µM, the TGI [5] was > 100 µM and the growth at 0.1 µM [6] was 92%. For the same compound, the GI50 [7] was 2.78 µM, the TGI [7] was > 100 µM and the CC50 [7] was > 100 µM. The growth at 1 µM [8] was 96%, the GI50 [9] was 50.3 µM and the LC50 [9] was > 100 µM. For the same compound, the TGI [9] was > 100 µM, the growth at 0.1 µM [10] was 92% and the growth at 100 µM [11] was 14%. The growth at 1 µM [12] was 90%, the growth at 100 µM [13] was 42% and the GI50 [14] was 4.91 µM. The TGI [14] was > 100 µM, the CC50 [14] was > 100 µM and the growth at 0.01 µM [15] was 93%. For the same compound, the growth at 0.1 µM [16] was 102%, the growth at 100 µM [17] was 66% and the growth at 1 µM [18] was 89%. For the same compound, the growth at 100 µM [19] was 23%, the growth at 1 µM [20] was 87% and the growth at 0.1 µM [21] was 86%. It also gave a growth at 0.1 µM [22] of 95%, a growth at 100 µM [23] of 25% and a growth at 100 µM [24] of 47%. For the same compound, the growth at 1 µM [25] was 88%, the GI50 [26] was 16.8 µM and the TGI [26] was 92.3 µM. The CC50 [26] was > 100 µM, the GI50 [27] was > 100 µM and the TGI [27] was > 100 µM. For the same compound, the CC50 [27] was > 100 µM, the growth at 0.1 µM [28] was 85% and the growth at 100 µM [29] was -7%. For the same compound, the growth at 100 µM [30] was -2%, the GI50 [31] was 4.09 µM and the TGI [31] was 54.7 µM. For the same compound, the CC50 [31] was > 100 µM, the growth at 100 µM [32] was 36% and the growth at 100 µM [33] was 4%. It also gave a growth at 100 µM [34] of -6% and a growth at 100 µM [35] of 25%.

For `COc1cccc(NC(=O)c2sc3nc4c(cc3c2N)CN(Cc2ccccc2)CC4)c1`, the growth at 100 µM [1] was -19%, the GI50 [2] was 7.18 µM and the LC50 (50% lethal concentration) [2] was > 100 µM. For the same compound, the TGI [2] was 49.2 µM, the growth at 100 µM [3] was -47% and the GI50 [4] was 25.2 µM. The TGI [4] was > 100 µM, the CC50 [4] was > 100 µM and the GI50 [5] was 6.52 µM. For the same compound, the LC50 (concentration killing 50% of cells) [5] was > 100 µM, the TGI [5] was > 100 µM and the growth at 0.1 µM [6] was 92%. It also gave a GI50 [7] of 1.99 µM, a TGI [7] of 6.56 µM and a CC50 [7] of 36.4 µM. The growth at 1 µM [8] was 81%, the GI50 [9] was 29.5 µM and the LC50 [9] was > 100 µM. For the same compound, the TGI [9] was > 100 µM, the growth at 0.1 µM [10] was 89% and the growth at 100 µM [11] was 3%. The growth at 1 µM [12] was 77%, the growth at 100 µM [13] was 27% and the GI50 [14] was 6.03 µM. The TGI [14] was 38.3 µM, the CC50 [14] was > 100 µM and the growth at 0.01 µM [15] was 93%. For the same compound, the growth at 0.1 µM [16] was 102%, the growth at 100 µM [17] was 34% and the growth at 1 µM [18] was 73%. The growth at 100 µM [19] was -5%, the growth at 1 µM [20] was 84% and the growth at 0.1 µM [21] was 91%. For the same compound, the growth at 0.1 µM [22] was 112%, the growth at 100 µM [23] was -37% and the growth at 100 µM [24] was 16%. For the same compound, the growth at 1 µM [25] was 31%, the GI50 [26] was 2.83 µM and the TGI [26] was 26.2 µM. The CC50 [26] was > 100 µM, the GI50 [27] was 36.9 µM and the TGI [27] was > 100 µM. The CC50 [27] was > 100 µM, the growth at 0.1 µM [28] was 91% and the growth at 100 µM [29] was -55%. It also gave a growth at 100 µM [30] of -32%, a GI50 [31] of 4.82 µM and a TGI [31] of 21.6 µM. The CC50 [31] was 86.8 µM, the growth at 100 µM [32] was 21% and the growth at 100 µM [33] was -28%. It also gave a growth at 100 µM [34] of -9% and a growth at 100 µM [35] of 6%.
